# Entries after “also recorded” stand apart in the source; their conditions may differ.
# What was measured:
# control HEK293 T cells = assay: cAMP reporter assay at control HEK293 T cells; format: cell-based, human
# In short: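 Control HEK293-T cells were run in the GloSensor cAMP format: luciferin loading at 4 mM, pH 8.4, 90 min, 37 °C, then removal. Test compound in pH-adjusted HBSS/HEPES/MES buffer was applied for 20 min at room temperature before luminescence reading. Results are normalised fold of basal from at least three assays, each at least in triplicate (≥16 measurements).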
# [1] = molecular target: GPR65 mutant receptors (D153A, R187L, F242A, Y272A) (Homo sapiens, UniProt Q8IYL9, D153A); assay: cAMP reporter assay at GPR65 mutant receptors; format: cell-based; details: GPR65 D153A
# Chain of GPR65 mutant receptors (D153A, R187L, F242A, Y272A) (Homo sapiens, UniProt Q8IYL9, D153A) (Q8IYL9 whole entry D153A): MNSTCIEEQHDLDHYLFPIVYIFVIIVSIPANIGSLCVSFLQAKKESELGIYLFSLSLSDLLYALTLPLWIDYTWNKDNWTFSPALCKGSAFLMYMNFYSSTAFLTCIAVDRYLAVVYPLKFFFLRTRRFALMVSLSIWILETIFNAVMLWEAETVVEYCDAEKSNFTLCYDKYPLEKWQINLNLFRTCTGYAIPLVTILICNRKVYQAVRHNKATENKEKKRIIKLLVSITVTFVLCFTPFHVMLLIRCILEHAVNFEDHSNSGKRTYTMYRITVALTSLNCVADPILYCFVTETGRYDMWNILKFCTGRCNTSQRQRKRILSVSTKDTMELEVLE
# In short: (§1)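 GloSensor cAMP assay in HEK293-T cells co-transfected with receptor (wild-type or mutant) and GloSensor 7A, plated at 15,000 cells/well for at least 6 h. Cells were loaded with luciferin (4 mM, pH 8.4, 90 min, 37 °C), which was then removed. Test compound was added in NaOH-adjusted pH solutions (HBSS, 10 mM HEPES, 10 mM MES), 20 min at room temperature. Luminescence is given as RLU fold of buffer basal. Curves were fitted with a 4-parameter logistic; n≥3.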
# [2] = tested on: GPR65 mutant receptors (D153A, R187L, F242A, Y272A); assay: cAMP reporter assay at GPR65 mutant receptors; format: cell-based, human; details: GPR65 R187L, F242A, Y272A
# In short: as §1
# GPR65 = GPR65 (Homo sapiens, UniProt Q8IYL9); assay: Split-luciferase cAMP reporter assay, GPR65; format: cell-based; details: for inhibition of GPR65: receptors activated by protons or by BTB09089; for activity at GPR65: effect on proton response, cAMP
# Chain of GPR65 (Q8IYL9 whole entry): as the sequence (Q8IYL9 whole entry D153A) above, with A153D counted along it
# In short: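 GPR65 was co-transfected with the GloSensor reporter into HEK293-T cells, which were then luciferin-loaded (4 mM, pH 8.4, 90 min, 37 °C). Test compound was applied in pH-adjusted HBSS/HEPES/MES buffer for 20 min at room temperature. The receptor was activated either by protons at pH 7.40 or by 30 μM reference agonist at pH 8.40. Luminescence was normalised to buffer basal. Data come from at least three assays, each at least in triplicate (≥16 measurements total).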
# phosphodiesterases = assay: Phosphodiesterase inhibition
# GPR68 [3] = molecular target: T1, GPR68 (Homo sapiens, UniProt Q15743); assay: Calcium mobilization assay; format: cell-based; details: 10 μM, GPR68 wild-type
# T1 sequence (Q15743 whole entry): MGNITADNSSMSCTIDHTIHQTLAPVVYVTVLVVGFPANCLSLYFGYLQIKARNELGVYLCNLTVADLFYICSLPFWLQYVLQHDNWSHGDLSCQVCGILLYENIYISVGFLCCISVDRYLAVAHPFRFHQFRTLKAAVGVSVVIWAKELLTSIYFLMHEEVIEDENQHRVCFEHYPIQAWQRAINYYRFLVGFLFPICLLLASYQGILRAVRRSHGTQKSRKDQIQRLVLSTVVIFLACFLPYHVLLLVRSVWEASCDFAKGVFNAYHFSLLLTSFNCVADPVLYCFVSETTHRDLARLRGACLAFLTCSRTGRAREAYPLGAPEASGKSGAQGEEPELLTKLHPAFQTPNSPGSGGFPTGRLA
# In short: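 HEK293-T cells were transfected, plated overnight in DMEM with 1% dialysed FBS at 15,000 cells/well, then loaded 60 min at 37 °C (5% CO2) with Fluo-4 Direct dye in drug buffer containing 2.5 mM probenecid, pH 8.0. Test compound was added first (10 μM final before the pH addition), followed by 10 min reading. pH solutions (HBSS, 7 mM each HEPES/HEPPS/MES, NaOH-adjusted) were then added. Fluorescence was read 1/s for 4 min and expressed as fold of basal; n=3.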
# [4] = tested on: wild-type and GPR68 KO mice; assay: Fear conditioning; format: in vivo
# GPR68 [5] = molecular target: T1, GPR68; assay: Split-luciferase; format: cell-based; details: for stimulation of cAMP production by benzodiazepines: 10 μM, pH 6.50 or 7.40
# In short: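 HEK293-T cells were co-transfected with receptor and GloSensor 7A reporter and plated at least 6 h at 15,000 cells/well in 1% dialysed FBS DMEM. Cells were loaded with 4 mM luciferin in drug buffer, pH 8.4, for 90 min at 37 °C; luciferin was then removed. Proton concentration-responses ran without and with rising test compound levels premixed in pH-adjusted HBSS/HEPES/MES (TAPS at high pH; BSA for some). Plates stood 20 min at room temperature before luminescence reading. Data were fitted to an allosteric operational model, with proton pEC50 as pKA.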
# A2A receptor = A2A receptor (Homo sapiens, UniProt P29274); assay: Radioligand binding profiling; details: profiling against 58 GPCRs, ion channels, and transporters
# Chain of A2A receptor (P29274 whole entry): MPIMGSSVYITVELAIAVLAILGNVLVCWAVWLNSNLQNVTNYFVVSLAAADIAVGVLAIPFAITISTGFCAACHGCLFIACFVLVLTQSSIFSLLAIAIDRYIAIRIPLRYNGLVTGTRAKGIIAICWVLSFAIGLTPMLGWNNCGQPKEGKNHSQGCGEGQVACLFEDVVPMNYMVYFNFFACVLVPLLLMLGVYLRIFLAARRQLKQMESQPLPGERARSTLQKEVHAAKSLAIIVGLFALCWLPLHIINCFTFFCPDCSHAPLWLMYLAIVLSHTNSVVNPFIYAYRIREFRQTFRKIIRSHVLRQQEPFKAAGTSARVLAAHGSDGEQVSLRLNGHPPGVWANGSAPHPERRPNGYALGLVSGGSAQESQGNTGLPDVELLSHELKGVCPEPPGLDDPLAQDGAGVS
# In short: (§2)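 Membranes came from animal brain tissue, stable cell lines or transiently transfected HEK293-T cells. Competition binding used a fixed radioligand concentration, incubated in the dark at 22 °C, and was ended by vacuum filtration onto GF/B filters, followed by beta counting. Values are mean pKi (n=2–4).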
# 5-HT2B = 5-HT2B (Homo sapiens, UniProt P41595); assay: Radioligand binding profiling; details: profiling against 58 GPCRs, ion channels, and transporters
# Chain of 5-HT2B (P41595 whole entry): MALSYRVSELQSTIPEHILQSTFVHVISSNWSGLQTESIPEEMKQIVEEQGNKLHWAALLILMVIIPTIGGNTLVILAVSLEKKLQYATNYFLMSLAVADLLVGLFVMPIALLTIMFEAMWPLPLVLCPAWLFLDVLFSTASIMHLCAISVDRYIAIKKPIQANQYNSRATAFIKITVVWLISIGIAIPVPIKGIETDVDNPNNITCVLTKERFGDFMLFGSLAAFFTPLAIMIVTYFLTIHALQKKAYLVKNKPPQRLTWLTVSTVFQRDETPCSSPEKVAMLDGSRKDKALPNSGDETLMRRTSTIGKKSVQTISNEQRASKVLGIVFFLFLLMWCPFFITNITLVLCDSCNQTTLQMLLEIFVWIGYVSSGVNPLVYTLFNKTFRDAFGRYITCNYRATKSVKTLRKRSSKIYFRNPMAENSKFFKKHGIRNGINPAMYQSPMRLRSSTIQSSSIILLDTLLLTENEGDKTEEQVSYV
# In short: as §2
# [6] = tested on: PKA and MAP kinase pathways; format: cell-based, human; details: 50 μM, 10 min, GPR68-expressing HEK293 cells
# GPR68 [7] = molecular target: T1, GPR68; assay: PI hydrolysis assay in GPR68-transfected HEK293-T cells; format: cell-based; details: 10 μM, under equilibrium
# In short: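 Transfected HEK293-T cells (24 h) were plated in 10% FBS DMEM. After 5 h they were labelled overnight with 3H-inositol (1 μCi/well) in inositol-free DMEM with 5% dialysed FBS. Cells were washed with HBSS, 10 mM HEPES, 10 mM MES, 20 mM LiCl, pH 8.4. pH-adjusted solutions containing 20 mM LiCl and 10 μM test compound were applied for 20 min. Extraction used 50 mM ice-cold formic acid, 4 °C for 30 min; extracts were bead-captured (4 °C, 30 min) and counted as cpm; n=3.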
# GPR4 = GPR4 (Homo sapiens, UniProt P46093); assay: Split-luciferase cAMP reporter assay, GPR4; format: cell-based; details: effect on proton response
# Chain of GPR4 (P46093 whole entry): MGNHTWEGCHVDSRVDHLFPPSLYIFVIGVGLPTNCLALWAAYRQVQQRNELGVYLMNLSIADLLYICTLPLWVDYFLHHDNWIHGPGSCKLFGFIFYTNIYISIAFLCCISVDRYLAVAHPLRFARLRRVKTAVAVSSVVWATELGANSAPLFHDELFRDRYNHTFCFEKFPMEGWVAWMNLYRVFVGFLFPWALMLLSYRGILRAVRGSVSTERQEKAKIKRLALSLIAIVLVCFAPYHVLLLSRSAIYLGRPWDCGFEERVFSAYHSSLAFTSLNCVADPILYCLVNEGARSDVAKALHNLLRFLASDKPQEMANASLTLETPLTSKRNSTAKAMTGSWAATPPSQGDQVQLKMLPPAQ
# In short: as §1
# GPR68 [8] = molecular target: T1, GPR68; assay: Yeast growth assay, GPR68 paired with chimeric Gq yeast; format: cell-based; details: library screen at 10 μM
# In short: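 Yeast with receptor were diluted in SD-His-Ura medium to OD600 0.02 final. Test compound was 10 μM final, in triplicate, with 3-amino-1,2,4-triazole (pH 5.4) at a level set by titration without ligand. Growth ran at 30 °C for 2–5 days. Cells were resuspended and read at OD600. % growth stimulation = […], given as mean ± SEM of three wells.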
# GABAA receptor = assay: Radioligand binding profiling
# In short: as §2
# [9] = cited from earlier work
# [10] = cAMP production, proton as agonist
compound,measurement,setting,value
COc1ccc(-c2csc(NC(=O)CSc3nc[nH]n3)n2)cc1OC [ZINC13684400],activity at control cells,control HEK293 T cells,without measurable activity
same,effect of D153A mutation on compound activity,[1],much reduced the activity
same,"effect of R187L, F242A, Y272A mutations on compound activity",[2],reduced the activity
same,mode of action at GPR65,GPR65,allosteric agonist
same,potentiation of proton efficacy/activity at GPR65,GPR65,did not potentiate
same,agonist activity at GPR65,GPR65; pH 8.40,over 2 fold of basal
O=C1CCc2cc(-c3csc(NC(=O)c4ccc(-c5ccccc5F)o4)n3)ccc2N1 [ZINC9468042],inhibition of GPR65,GPR65,GPR65-specific inhibition
O=C(Nc1nc(-c2ccc3c(c2)OCCO3)cs1)c1csnn1 [ZINC41613384],inhibition of GPR65,GPR65,GPR65-specific inhibition
Cc1nc(-c2ncccn2)sc1C(=O)O[C@@H](c1ccccc1)c1ccncc1 [ZINC62678696],inhibition of GPR65,GPR65,GPR65-specific inhibition; also recorded: inhibited
CCCCNc1c(C(=O)OCC)c(C)nc2c1cnn2CC [tracazolate],phosphodiesterase inhibition,phosphodiesterases,potent phosphodieseterase inhibitor
Nc1nc(NCc2ccccc2)nc(-c2cccc(CO)c2)n1 [ZINC32547799],effect on proton-mediated calcium release,GPR68 [3],little effect
same,learning and memory,[4]; wild-type mice,no measurable effect
same,contextual and cue memory,"[4]; wild-type mice, 10 mg/kg",no effect
same,learning,"[4]; wild-type mice, 10 mg/kg",no effect
same,contextual and cue memory,"[4]; wild-type mice, 30 mg/kg",no effect
same,learning,"[4]; wild-type mice, 30 mg/kg",enhanced
Nc1nc(NCCCc2ccccc2)nc(-c2ccccc2CO)n1 [C3],allosteric effect (qualitative comparison),GPR68 [5]; [10],reduced allostery
Nc1nc(-c2ccc(Cl)c(Cl)c2)c(-c2ccncc2)s1 [CGH2466],allosteric effect (qualitative comparison),GPR68 [5]; [10],much lower than that of ogerin
same,GPR68 activity in the presence of Ro 20-1724,GPR68 [5]; with phosphodiesterase inhibitor Ro 20-1724,minimal activity
same,phosphodiesterase inhibition,phosphodiesterases,potent phosphodieseterase inhibitor
Nc1nc(NCCc2ccccc2)nc(-c2ccccc2CO)n1 [C2],α-factor,"GPR68 [5]; allosteric operational model, proton as agonist",22
same,leftward shift of proton response relative to ogerin,GPR68 [5]; cAMP production,3 fold
OC1CCC(Nc2nc(-c3ccccc3)nc3[nH]ccc23)CC1 (centres unmarked) [SLV320],phosphodiesterase inhibition,phosphodiesterases,potent phosphodieseterase inhibitor
"CN1N=C(SCc2ccc(Cl)cc2Cl)Sc2c1cnn(C)c2=O [BTB09089, reference compound]",effect of D153A mutation on compound activity,[1],no effect
same,"effect of R187L, F242A, Y272A mutations on compound activity",[2],reduced the activity
same,agonist activity at GPR65 (qualitative),GPR65,weak agonist activity
same,mode of action at GPR65,GPR65,allosteric agonist
same,potentiation of proton efficacy/activity at GPR65,GPR65,failed to potentiate
O=C1CN=C(c2ccccc2Cl)c2cc([N+](=O)[O-])ccc2N1 [clonazepam],stimulation of cAMP production by benzodiazepines,GPR68 [5],stimulated cAMP production in a GPR68- and pH-dependent manner
O=C1CN=C(c2ccccc2)c2cc(Cl)ccc2N1 [desmethyldiazepam],stimulation of cAMP production by benzodiazepines,GPR68 [5],stimulated cAMP production in a GPR68- and pH-dependent manner
Nc1nc(NCc2ccccc2)nc(-c2ccccc2CO)n1 [ogerin],effect on proton-mediated calcium release,GPR68 [3],inhibited
same,affinity at A2A receptor,A2A receptor,moderate affinity
same,affinity at 5-HT2B,5-HT2B,moderate affinity
same,allosteric effect (qualitative comparison),GPR68 [5]; [10],much higher allosteric effect than lorazepam
same,activation of PKA and MAP kinase pathways,[6],activate
same,activity at GPR65,GPR65,minimal PAM activity
same,memory retrieval,"[4]; GPR68 KO mice, 10 mg/kg",no effect
same,contextual-based fear memory,"[4]; WT mice, 10 mg/kg",attenuated
same,cue-based memory,"[4]; WT mice, 10 mg/kg",without effects
same,effect on proton activity in PI hydrolysis,GPR68 [7],slightly potentiated
same,activity at GPR4,GPR4,minimal PAM activity
O=C1Nc2ccc(Cl)cc2C(c2ccccc2Cl)=NC1O (centres unmarked) [lorazepam],stimulation of yeast growth,GPR68 [8],more than two-fold
same,stimulation of cAMP production by benzodiazepines,GPR68 [5],stimulated cAMP production in a GPR68- and pH-dependent manner
same,activity in panel of CNS targets,GABAA receptor,substantial activity
same,activation of PKA and MAP kinase pathways,[6],activate
same,activity at GPR65,GPR65,no activity
same,concentration in plasma during treatment,[9],micromolar
same,activity at GPR4,GPR4,no activity
Nc1nc(NCCCCc2ccccc2)nc(-c2ccccc2CO)n1 [C4],allosteric effect (qualitative comparison),GPR68 [5]; [10],reduced allostery
O=C1CN=C(c2ccccc2F)c2cc(Cl)ccc2N1 [norfludiazepam],stimulation of cAMP production by benzodiazepines,GPR68 [5],stimulated cAMP production in a GPR68- and pH-dependent manner

# From article PMC4796946 (Nature, 2015)
